# Experimental data from different studies.
# Compare with care: the assays were run in different laboratories.
# Target: D(4) dopamine receptor (DRD4, Homo sapiens, UniProt P21917)
# Method: radioligand
# Residues used in one study (P21917 1-419): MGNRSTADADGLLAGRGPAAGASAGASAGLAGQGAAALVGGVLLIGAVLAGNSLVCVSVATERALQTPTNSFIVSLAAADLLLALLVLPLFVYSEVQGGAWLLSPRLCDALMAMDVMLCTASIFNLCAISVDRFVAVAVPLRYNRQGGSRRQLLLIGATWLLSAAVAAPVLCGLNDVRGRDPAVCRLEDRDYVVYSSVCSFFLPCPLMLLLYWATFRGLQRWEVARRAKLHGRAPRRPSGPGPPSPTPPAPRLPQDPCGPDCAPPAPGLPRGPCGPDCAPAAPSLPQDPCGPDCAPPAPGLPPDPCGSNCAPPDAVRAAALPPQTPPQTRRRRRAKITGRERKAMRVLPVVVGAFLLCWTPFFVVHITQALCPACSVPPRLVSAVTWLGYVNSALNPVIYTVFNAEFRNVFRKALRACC
Compound,assay,Ki [µM]
CCN(CC)c1ccc(C2Nc3ccc(C(=O)c4ccccc4)cc3NC3=C2C(=O)CC(C)(C)C3)cc1 (centres unmarked),cell-free assay,1.53
Oc1cccc(CCC2=NCCN2CCc2ccccc2)c1,ligand displacement,0.589
CCCCN1CCC(COC(=O)c2ccc(N)c(OCF)c2)CC1,cell-free assay,> 10
CCCCCCCCCCCCNCCCc1ccc([N+](=O)[O-])cc1,ligand displacement,1.8
CCOc1c(O)cc(Br)c2c1CN1CCc3cc(OCC(F)F)c(O)cc3[C@@H]1C2,cell-free assay,2.72
COc1ccc2c(c1)C(=O)N(CCCN1CCN(c3ccccc3OC)CC1)C2,ligand displacement,0.0084
c1ccc(CCC2=NCCN2CCc2ccccc2)cc1,ligand displacement,0.758
Cc1ccc(OC[C@@H]2CN(CCN3CCc4ccccc43)CCO2)cn1,ligand displacement,0.503
CCCCCCCNCCCc1ccccc1,ligand displacement,0.39
Oc1ccc(CCC2=NCCN2CCc2ccccc2)cc1,ligand displacement,> 10
O=C1c2ccccc2CCCN1CCCCN1CCN(c2ccccn2)CC1,ligand displacement,0.0065
